Measured values of several laboratories.
Effect on: enzyme activity
Mode: inhibitor
WEE2: Wee1-like protein kinase 2 (WEE2, Homo sapiens, UniProt P0C1S8)
TcPGFS: TcPGFS (Trypanosoma cruzi, UniProt Q8I6L9)
MARK2: Serine/threonine-protein kinase MARK2 (MARK2, Homo sapiens, UniProt Q7KZI7)
HIPK4: Homeodomain-interacting protein kinase 4 (HIPK4, Homo sapiens, UniProt Q8NE63)

For `Cc1ccc(C(=O)Nc2ccc(CN3CCN(C)CC3)c(C(F)(F)F)c2)cc1C#Cc1cnc2cccnn12`, the remaining activity was 96% (WEE2; 23.5 nM).
With `CC1(C)CCC2=C(O1)c1ccccc1C(=O)C2=O` the remaining activity was 86% (TcPGFS; 200 µM).
For `NS(=O)(=O)c1ccc(CNc2ccnc(Nc3cccc(CN4CCOCC4)c3)n2)cc1`, the remaining activity was 102% (MARK2; radiometric; 1 µM).
`O=C(O)c1ccc2c(c1)nc(Nc1ccc(Cl)cc1)c1ncncc12` gave a remaining activity of 62% (HIPK4; radiometric; 1 µM).
With `CCCOc1ccc(OC)c(F)c1C(=O)c1ccc(C(=O)N[C@@H]2CNC[C@H]2NC(=O)c2ccc3[nH]ncc3c2)cc1` the remaining activity was 77% (Ribosomal protein S6 kinase alpha-1 (Rps6ka1, Rattus norvegicus, UniProt Q63531); 0.5 µM).
For `COc1cc(Cl)c(C(=O)N[C@@H](CN[C@H]2CC[C@@H](N)CC2)Cc2ccc(C#N)cc2)cc1-c1ccc(CN[C@H](C)c2ccc(C)cc2)o1`, the remaining activity was 89% (WEE2; 1 µM).
The remaining activity of `O=C(O)c1ccc2c(c1)nc(NCCc1cccc(F)c1)c1ccncc12` is reported as -10% (HIPK4; radiometric; 1 µM).
`NS(=O)(=O)c1ccc(CNc2ccnc(Nc3cccc(NC(=O)N4CCCC4)c3)n2)cc1` gave a remaining activity of 115% (MARK2; radiometric; 1 µM).
With `O=C(O)c1ccc2c(c1)nc(Nc1ccccc1)c1ncncc12` the remaining activity was 103% (HIPK4; radiometric; 1 µM).
For `CC1CS(=O)(=O)CCN1/N=C/c1ccc([N+](=O)[O-])o1` (stereo not shown), the remaining activity was 6% (TcPGFS; 200 µM).
